From PubChem
Hck Nef HTS: human Hck-Nef kinase inhibition; P08631; Recombinant Hck-YEEI plus Nef, Z-Lyte FRET kinase assay; inhibition, % at 20 µM; hit rate 0.68% among 220,000; AID 463187;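 active means Hck-Nef kinase inhibition above about 50%, limit read from the data; inactive means inhibition below that limit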;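 further: 0% = DMSO with Hck plus Nef and 100% = Hck alone without Nef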
Diaphorase act: diaphorase activation or chemical reduction counter-screen. hit rate 0.005% among 190,000. activation factor at 20 µM. Diaphorase/resazurin coupled assay, resorufin fluorescence, 16 min; hits give high values; 1 = vehicle wells, 0 = NADH-free wells. AID 1229;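 active means diaphorase activity raised at least twofold by the compound at 20 µM; inactive means activation factor below 2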
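Material: Clostridium kluyveri diaphorase, purified enzyme; Quantity: enzyme 0.07 U/mL final; Medium: HEPES pH 7.4 buffer with MgCl2 and Tween 20; Dosing: single compound dose of 20 µM, 1% DMSO final; Schedule: 16 min reaction at room temperature; Measured by: red resorufin fluorescence at 544/590 nm excitation/emission.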
NCF1 inh: inhibitors of human p47phox binding | P14598 | p47phox/p22phox peptide binding, fluorescence polarization, 2 h | inhibition, % at 24.7 µM | hit rate 0.53% among 220,000;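 further: 0% = p47phox with labelled peptide and 100% = labelled peptide alone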
14-3-3 Bad inh: disrupts binding of bovine 14-3-3 zeta to phospho-Bad peptide; P63103; hit rate 0.71% among 220,000; TR-FRET 14-3-3zeta/Dy647-pBad peptide displacement, 1 h; inhibition, % at 21.7 µM;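 active means inhibition above about 70%, limit read from the data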;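 further: 0% = full 14-3-3 plus peptide FRET controls and 100% = background without 14-3-3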
Target sequence (P63103 whole entry, looked up): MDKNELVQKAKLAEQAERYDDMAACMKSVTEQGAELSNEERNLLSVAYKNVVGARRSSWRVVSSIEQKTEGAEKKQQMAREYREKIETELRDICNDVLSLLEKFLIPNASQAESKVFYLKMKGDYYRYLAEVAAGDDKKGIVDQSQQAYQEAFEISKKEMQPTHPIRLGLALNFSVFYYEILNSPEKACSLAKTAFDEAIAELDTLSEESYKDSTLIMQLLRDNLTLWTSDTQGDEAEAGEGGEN
eIF4E 4G PPI: eIF4E/eIF4G interaction inhibition in translation initiation; hit rate 0.37% among 220,000; TR-FRET eIF4E-eIF4GI(517-606) binding, 2 h; inhibition, % at 21.7 µM; AID 782;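 further: 0% = full FRET control wells and 100% = background wells lacking eIF4GI fragment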
* hit, by the source's call; x = not tested or not shown; ! = a repeat was not active; [ ] = another dose, or the depositor's remark. An excerpt weighted towards active compounds, which were near 2% of everything screened.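 How the source made its calls, unless noted: active means inhibition above about 30% (limit read from the data); inactive means the rest.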

SMILES	Hck Nef HTS	Diaphorase act	NCF1 inh	14-3-3 Bad inh	eIF4E 4G PPI
Cc1ccc(C(=S)N2CCN(Cc3ccccc3)CC2)s1	4	0.9	-2	-8	-4
CC(=O)Nc1ccc(-c2nnn(CC(=O)Nc3ccc4c(c3)OCO4)n2)cc1Cl	18	1	-2	-5	2
CCOC(=O)C1=C(C)OC(N)=C(C#N)C1c1cc2ccccc2nc1N1CCCCC1 (configuration not stated)	0	0.7	81*	41	-9
O=C(CSc1nnc(C2COc3ccccc3O2)o1)Nc1nccs1 (configuration not stated)	-2	1	37*	-2	-1
O=C1CN(CC(=O)Nc2cccc(Cl)c2Cl)c2ccccc2N1	7	0.9	37*	4	-6
COc1ccc(Nc2nc(=O)c3cc([N+](=O)[O-])ccc3s2)cc1	48	x	18	82*	11
CC1=CC(=O)C=C(C)C1=NOc1ccc([N+](=O)[O-])cc1	18	0.7	9	74*	26
Cc1nc(C)c(C(=O)NCCC(c2ccccc2)c2ccccc2)o1	4	0.9	-10	92*	0
Cc1ccc(C(=O)/C=C/c2cn(CN3CCN(C)CC3)c3ccccc23)cc1	2	0.9	-23	-7	-1
O=C(c1cccc(F)c1)N1CCN(CC2CC3C=CC2C3)CC1 (configuration not stated)	0	0.8	-15	49	-11
COc1cc(-c2ncc3ccccn23)cc(OC)c1OC	0	0.8	5	73*	6
COc1cc(O)c(CC=C(C)C)c(O)c1C(=O)CCc1ccc(O)cc1	33	x	-32	-1	-16
CC1CCCCN1C(=O)C1CCCCN1S(=O)(=O)c1cccc([N+](=O)[O-])c1 (configuration not stated)	8	x	1	1	8
O=C(Oc1ccc2ccc(=O)oc2c1)c1cccs1	56*	1	-1	1	-5
O=C1C2C3C=CC(C2C(=O)N1c1ccc(O)cc1)C1C2C(=O)N(c4ccc(O)cc4)C(=O)C2C31 (configuration not stated)	23	x	34*	0	-4
O=S(=O)(c1ccc(-c2ccon2)s1)N1CCN(c2ccccn2)CC1	5	x	-43	-1	-4
CC1(C)C2CCC(C2)C1(C)NC(=O)CN1CCOCC1 (configuration not stated)	3	0.8	3	74*	-3
Cc1cc(Cl)ccc1N=c1ssnc1Cl	-2	1	1	40	48*
CCNc1cc2oc(=O)c(CN3CCOCC3)c(C)c2cc1C	82*	0.9	-5	2	0
O=C(NC1CCCCC1)c1ccc(S(=O)(=O)c2ccccc2)cc1	25	0.9	-7	3	0
CCSc1nnc(-c2ccccc2NC(=O)CC)c(=O)[nH]1	0	0.9	-14	4	1
CCCCN(CC)C(=O)c1cc2cc3ccc(OC)cc3nc2o1	-1	0.8	-11	1	4
CCOC(=O)N1CCC(N2CCN(S(=O)(=O)c3ccc([N+](=O)[O-])cc3)CC2)CC1	7	x	7	19	-6
Cc1cc(=O)oc2cc(NS(=O)(=O)c3ccccc3)ccc12	114*	x	-10	13	9
Cc1ccsc1C(=O)NCCC(c1ccccc1)c1ccccc1	2	0.8	1	11	0
SMILES	Hck Nef HTS	Diaphorase act	NCF1 inh	14-3-3 Bad inh	eIF4E 4G PPI
Nc1c2c(nc3sc4c(c13)CCCC4)CCCCCC2	59*	1	-3	6	-3
COc1ccc(N2CCN(C(=O)Cn3nnc(-c4ccc(N(C)C)cc4)n3)CC2)cc1	23	1.1	17	77*	-8
Cc1ccc(NS(=O)(=O)c2ccc(Br)s2)nc1	-6	0.8	-5	1	3
CCCc1nc(SCC(=O)NNC(=O)c2ccc(OC)cc2)c2ccccc2n1	24	1.1	-4	98*	-2
CCCCCCCCCCCCCCCC[n+]1ccc(/C=N/O)cc1	112*	2*	97*	99*[fluorescence artefact?]	70*[fluorescence artefact?]
CN1CCS/C1=C/C=C1\SC(=S)N(CC(=O)O)C1=O	21	0.9	-101	2	4
NC(=S)n1[nH]c(-c2ccc([N+](=O)[O-])cc2)c(N=Nc2ccc(O)cc2)c1=O	1	0.8	12	42	-10
C=CCn1c(SCC(=O)c2[nH]c(C)c(C(=O)OC)c2C)nc2scc(-c3ccc(OC)c(OC)c3)c2c1=O	43	0.9	36*	96*	15
